This note sets out measurements from ChEMBL document CHEMBL4184106, “Discovering alkylamide derivatives of bexarotene as new therapeutic agents against triple-negative breast cancer” (Bioorg Med Chem Lett, 2018).

Data set [1] has as its system BT-549. Description: Cytotoxicity against human BT549 cells assessed as reduction in cell viability by MTT assay. The class given is functional, cell-based. For orientation: Tetrazolium assays rely on reduction of a dye to a coloured formazan, in cell work by metabolically active cells.
The next data set concerns MCF-10A. Description: Cytotoxicity against human MCF10A cells assessed as reduction in cell viability by MTT assay. The class given is cell-based.
In data set [2] the test system is MCF7. Nature of the data set: Induction of apoptosis in human MCF7 cells assessed as ratio of cleaved caspase-3 to beta-actin level at 5 uM by western blot analysis (reference value: 1). Format: functional.
Data set [3] concerns MDA-MB-231. Description: Induction of apoptosis in human MDA-MB-231 cells assessed as ratio of cleaved caspase-8 to beta-actin level at 5 uM by western blot analysis (reference value: 1). The class given is functional. For orientation: In western blotting, separated proteins are transferred to a membrane and probed.
The test system of data set [4] is MCF7. Nature of the data set: Induction of apoptosis in human MCF7 cells assessed as ratio of cleaved caspase-8 to beta-actin level at 5 uM by western blot analysis (reference value: 1). The class given is functional.
Data set [5] concerns MDA-MB-231. Description: Induction of apoptosis in human MDA-MB-231 cells assessed as ratio of cleaved caspase-9 to beta-actin level at 5 uM by western blot analysis (reference value: 1). Format: functional.
Data set [6] deals with BT-549. Nature of the data set: Induction of apoptosis in human BT549 cells assessed as ratio of cleaved caspase-9 to beta-actin level at 5 uM by western blot analysis (reference value: 1). Format: functional.
The test system of data set [7] is MDA-MB-231. Description: Inhibition of colony formation in human MDA-MB-231 cells at 2 uM supplemented with fresh medium containing compound every 3 days for 10 days by microscopic method based soft agar colony formation assay relative to control. Format: functional.
For data set [8], the system named is MDA-MB-231. Description: Down regulation of KLF4 expression in human MDA-MB-231 cells at 5 uM by Western blot analysis. The class given is functional.
The test system of data set [9] is MCF7. Description: Inhibition of mammosphere formation in human MCF7 cells assessed as ratio of Oct4A to beta actin level at 5 uM by Western blot analysis (Rvb= 1). Format: functional. In outline:
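Post-treatment cell lysates were probed by Western blot for CSC markers, with β-actin as the loading control. Band densitometry was normalized to DMSO-treated samples.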

The test system of data set [10] is BT-549. Nature of the data set: Inhibition of mammosphere formation in human BT549 cells assessed as ratio of KLF4 to beta actin level at 5 uM by Western blot analysis (Rvb= 1). The class given is functional.
The test system of data set [11] is BT-549. Description: Effect on epithelial-mesenchymal transition in human BT549 cells assessed as ratio of vimentin to beta-actin level at 5 uM by Western blot analysis (reference value: 1). Format: functional.
Data set [12] deals with MDA-MB-231. Description: Effect on beta-catenin translocation in cytosolic fraction of human MDA-MB-231 cells assessed as ratio of beta-catenin to beta-actin level at 5 uM by Western blot analysis (reference value: 1). The class given is functional.
The test system of data set [13] is MDA-MB-231. Nature of the data set: Induction of apoptosis in nuclear fractions of human MDA-MB-231 cells assessed as ratio of PARP to beta-actin level at 5 uM by western blot analysis (reference value: 1). The class given is functional.

Broadly, the EC50 is the concentration that produces a half-maximal response. Turning to `C=C(c1ccc(C(=O)NCCN2CCCC2)cc1)c1cc2c(cc1C)C(C)(C)CCC2(C)C`, the EC50 in the data set on BT-549 [1] is less than 10 µM. The Activity entry in the data set on MCF-10A was “Non-Toxic”; with MDA-MB-231 [8], 50%. The Ratio with MCF7 [2] worked out at 1; in the data set on MDA-MB-231 [3] it was 3.7; in the data set with MCF7 [4] it was 1; in the data set with MDA-MB-231 [5], 1.7; in the data set with BT-549 [6], 2.1; in the data set on MCF7 [9], 1.1. The Ratio came out at 0.8 in the data set with BT-549 [10], 1 in the data set on BT-549 [11], 2.1 in the data set with MDA-MB-231 [12] and 0.9 in the data set with MDA-MB-231 [13]. In the data set on MDA-MB-231 [7], the “inhibition (INH)” value was found to be 90%.
